Experimental data: PubChem BioAssay AID588843 (Broad Institute, 2011)
Inconclusive results are not listed. The source made the active and inactive calls. No rule for the calls is given here.

Tested on: ldlA CHO mSR-BI C384S, [3H]cholesterol efflux to HDL
Assay: HDL-directed free cholesterol efflux, C384S receptor cells – cell-based, ldlA CHO, [3H]cholesterol, single point, dry powder, mechanism study for SR-BI HDL uptake inhibitor project (AID 588843)
Settings: for cholesterol efflux: at 1 µM, stronger effect = lower value
Summary of the method: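 Assay system: Cys384S SR-BI ldlA CHO cells | Medium: HEPES-buffered medium with 0.5% FAF-BSA | Dosing: Test compound with 0.5% DMSO final in well | Schedule: 2-day [3H]cholesterol labelling, 1% FAF-BSA equilibration, 1-h pre-exposure, 2-h efflux | Detection: Liquid scintillation counting of [3H]cholesterol in medium and cells | Read-out basis: % [3H]cholesterol effluxed to medium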

SMILES	cholesterol efflux	cholesterol efflux (measured here: second test run) [%]	outcome
O=C(Nc1ccccc1Cl)c1ccccc1NS(=O)(=O)c1ccccc1	21% (inactive)	–	–
Cc1cc(C)c2c(c1)NC(c1cc3c(cc1Br)OCO3)C1CC=CC21 (centres undefined)	19% (inactive)	–	–
O=C(Nc1cc(Cl)ccc1Cl)c1cc(Br)ccc1NS(=O)(=O)c1ccc(Cl)c([N+](=O)[O-])c1	20.5% (inactive)	–	–
CCC(=O)N1CCc2cc(-c3csc(NC(=O)c4ccco4)n3)ccc21	9.04%	7.93	–
O=C(Nc1ccc(-c2nc3cc(NC(=O)c4ccccc4Cl)ccc3o2)cc1)c1ccccc1Cl	5.15%	–	–
COc1ccc(OC)c(CCNC(=O)c2ccc3c(c2)N(Cc2ccc(F)cc2)CCS3)c1	16.9% (inactive)	–	–
O=C(Nc1ccc(-c2nc3cc(NC(=O)c4ccc(NC(=O)c5cccc6ccccc56)cc4)ccc3[nH]2)cc1)c1ccc(NC(=O)c2cccc3ccccc23)cc1	–	7.85	active
CCOc1ccccc1/C=C/c1onc(C)c1S(=O)(=O)N1CCC(C(=O)NC(C)(C)C)CC1	7.29%	–	–
Cc1ccc2oc(-c3cccc(NC(=O)c4cc(-n5cnnc5)ccc4Cl)c3)nc2c1	19.7% (inactive)	–	–
O=C(Nc1ccc(-c2nc3ccc(NC(=O)c4ccccc4)cc3[nH]2)cc1)c1ccccc1	11.7%	–	–
COc1cccc(-c2csc(N3CCN(C(=S)Nc4cccc(Cl)c4)CC3)n2)c1	16.6% (inactive)	–	–
O=C(Nc1cccc(NC(=O)c2cc([N+](=O)[O-])ccc2Cl)n1)c1cc([N+](=O)[O-])ccc1Cl	14.2%	–	–
Cc1ccccc1NC(=O)NCC1CCN(c2ccc(S(=O)(=O)N3CCOCC3)cc2)CC1	18.4% (inactive)	–	–
Cc1cc(C)n(CC(=O)NC2CCCc3c2cnn3-c2ccc(C)c(C)c2)n1 (centres undefined)	17.2% (inactive)	–	–
CC(OC(=O)c1cccc(NS(C)(=O)=O)c1)C(=O)Nc1ccc(N2CCOCC2)cc1 (centres undefined)	10.3%	–	–
COC(=O)c1cn(C(=O)c2cccc3ccccc23)c2ccccc12	19.2% (inactive)	–	–
N#Cc1sc2nc(C3CC3)cc(-c3ccc(Cl)cc3)c2c1N	14.7%	–	–
O=C(Nc1ccc(-c2nc3cc(NC(=O)c4ccccc4[N+](=O)[O-])ccc3o2)cc1)c1ccccc1[N+](=O)[O-]	5.43%	3.07	–
CCOc1ccc(NC(=O)CN2CCN(CC(=O)Nc3cc(OC)cc(OC)c3)CC2)cc1	17.9% (inactive)	–	–
O=C(Nc1cc(C(F)(F)F)ccc1Cl)c1ccccc1NS(=O)(=O)c1ccc(Cl)cc1	21.7% (inactive)	–	–
CCn1c(COc2c(C)cccc2C)nnc1SCC(=O)N1CCN(c2ccccc2)CC1	17.1% (inactive)	–	–
Cc1ccc(-c2nnc(N3CCC(C)CC3)c3ccccc23)cc1C	20.5% (inactive)	–	–
CC(C)OCCCNC(=O)c1ccc(C2SCC(=O)N2Cc2ccco2)cc1 (centres undefined)	18.9% (inactive)	–	–
CCOC(=O)N1CCC(NC(=O)c2ccc3c(c2)N(Cc2ccc(F)cc2)CCS3)CC1	–	7.46	active
Cc1cc(C(=O)C(C)OC(=O)C2=NNC(=O)CC2)c(C)n1-c1ccc(OC(F)F)cc1 (centres undefined)	16.5% (inactive)	–	–
COc1ccc([C@H]2CC(=O)C=C(c3cccc4c3sc3ccccc34)C2)cc1OC	18.7% (inactive)	–	–
COc1ccc(-c2nnn(CC(=O)N(C3CCCCC3)C(C)C(=O)NC3CCCC3)n2)cc1OC (centres undefined)	14.2%	7.04	–
O=C(Nc1ccc(Cl)cc1C(=O)c1ccc(Cl)cc1)c1cc(Br)ccc1NS(=O)(=O)c1ccc(Cl)cc1	21.7% (inactive)	–	–
Cc1cc(SC(C)C(=O)Nc2ncc(Cl)cc2Cl)nc2ccccc12 (centres undefined)	15.5%	–	–
